Data: ChEMBL document CHEMBL3232832, “Derivatives of dibenzothiophene for positron emission tomography imaging of α7-nicotinic acetylcholine receptors” (J Med Chem, 2013)

Tests used:
Brain [1] = experiment: Drug uptake in CD-1 mouse other brain region at 70 uCi, iv administered 10 mins post spiperone challenge measured after 90 mins; format: ADME, organism-based; conditions: in vivo, 1.5 h
How it was run: (§1)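 Male CD-1 mice (25–30 g). […] Brains removed 90 min later and dissected on ice. Regions weighed and gamma-counted against injectate standards. Result as %ID/g, mean ± SD, n=3; ANOVA versus controls.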

Thalamus [2] = experiment: Drug uptake in CD-1 mouse thalamus at 0.07 mCi, iv after 90 mins co-administered with SSR180711; format: ADME, organism-based; conditions: in vivo, 1.5 h
How it was run: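 Male CD-1 mice. [18F]tracer (0.07 mCi, SA 7900 mCi/µmol, 0.2 mL) co-injected i.v. with blocker at 0 (vehicle), 0.02, 0.2, 1 or 3 mg/kg. Blocker dissolved in saline:alcohol 9:1, pH 5.5. Brain regions harvested at 90 min and gamma-counted. %ID/g, mean ± SD, n=3 per dose; ANOVA versus controls.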

Cortex [3] = experiment: Drug uptake in CD-1 mouse cortex at 70 uCi, iv administered 10 mins post spiperone challenge measured after 90 mins; format: ADME, organism-based; conditions: in vivo, 1.5 h
How it was run: (§2)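 Male CD-1 mice, n=3. Drug at 2 mg/kg s.c. in saline:DMSO 5:1, with vehicle controls. [18F] radiotracer (70 µCi, SA ~14000 mCi/µmol) given i.v. 10 min later. Regions harvested 90 min after tracer, gamma counted, expressed as %ID/g. Compared by single-factor ANOVA.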

Cerebellum [4] = experiment: Drug uptake in CD-1 mouse cerebellum at 70 uCi, iv administered 10 mins post spiperone challenge measured after 90 mins; format: ADME, organism-based; conditions: in vivo, 1.5 h; how it was run: as §2
Cerebellum [5] = experiment: Drug uptake in CD-1 mouse cerebellum at 70 uCi, iv after 90 mins in presence of cytisine; format: ADME, organism-based; conditions: in vivo, 1.5 h
How it was run: (§3)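 Male CD-1 mice, n=3. […] [18F] radiotracer (70 µCi, SA ~14000 mCi/µmol) given i.v. 5 min later. Regions harvested at 90 min, gamma counted, expressed as %ID/g.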

Cerebellum [6] = experiment: Drug uptake in CD-1 mouse cerebellum at 70 uCi, iv administered 10 mins post naltrindole challenge measured after 90 mins; format: ADME, organism-based; conditions: in vivo, 1.5 h; how it was run: as §2
Hippocampus [7] = experiment: Drug uptake in CD-1 mouse hippocampus at 70 uCi, iv after 90 mins in presence of nicotine; format: ADME, organism-based; conditions: in vivo, 1.5 h; how it was run: as §3
Brain [8] = experiment: Drug uptake in CD-1 mouse other brain region at 70 uCi, iv administered 10 mins post SCH23390 challenge measured after 90 mins; format: ADME, organism-based; conditions: in vivo, 1.5 h; how it was run: as §2
Mus musculus [9] = experiment: Toxicity in CD-1 mouse assessed as change in behavioral activity at 0.07 mCi, iv after 90 mins in presence of 3-(1,4-Diazabicyclo[3.2.2]nonan-4-yl)-6-fluorodibenzo[b,d]thiophene 5,5-Dioxide; format: organism-based; conditions: in vivo, 1.5 h
How it was run: (§4)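 CD-1 mice observed for behavioral and locomotor changes during self-blockade studies. [18F]tracer (0.07 mCi, i.v.) was co-injected with the non-radioactive ligand at 0.3 or 0.2 mg/kg i.v., dissolved in saline at pH 5.5. Brains were harvested at 90 min.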

Brain [10] = experiment: Drug uptake in CD-1 mouse other brain region at 70 uCi, iv administered 10 mins post naltrindole challenge measured after 90 mins; format: ADME, organism-based; conditions: in vivo, 1.5 h; how it was run: as §1
Hippocampus [11] = experiment: Drug uptake in CD-1 mouse hippocampus at 0.07 mCi, iv after 90 mins co-administered with SSR180711; format: ADME, organism-based; conditions: in vivo, 1.5 h
How it was run: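 Male CD-1 mice (25–30 g), three per dose. Blocker in saline:ethanol 9:1 pH 5.5, given i.v. with [18F] radiotracer (70 µCi, SA 7900 mCi/µmol). Blocker doses 0, 0.02, 0.2, 1 and 3 mg/kg. Regions dissected 90 min later and gamma counted. Expressed as %ID/g, mean ± SD.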

Cerebellum [12] = experiment: Ratio of clearance in CD-1 mouse cerebellum to clearance in CD-1 mouse other brain tissues at 70 uCi, iv followed by compound washout after 90 mins by gamma-counting analysis; format: ADME, organism-based; conditions: in vivo, 1.5 h
How it was run: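 CD-1 mouse baseline biodistribution after i.v. [18F]radioligand (70 µCi, 8000–12000 mCi/µmol, in 0.2 mL saline), three mice per time point to 90 min. Regional gamma-counting gave %ID/g, and each region was expressed as a ratio to cerebellum.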

Brain [13] = experiment: Drug uptake in CD-1 mouse other brain region at 70 uCi, iv administered 10 mins post SSR180711 challenge measured after 90 mins; format: ADME, organism-based; conditions: in vivo, 1.5 h
[14] = Drug uptake in CD-1 mouse superior and inferior colliculus at 70 uCi, iv administered 10 mins post naltrindole challenge measured after 90 mins; format: ADME, organism-based; conditions: in vivo, 1.5 h; how it was run: as §1
Cortex [15] = experiment: Drug uptake in CD-1 mouse cortex at 70 uCi, iv administered 10 mins post ondansetron challenge measured after 90 mins; format: ADME, organism-based; conditions: in vivo, 1.5 h; how it was run: as §2
Thalamus [16] = experiment: Drug uptake in CD-1 mouse thalamus at 70 uCi, iv followed by compound washout by gamma-counting analysis; format: ADME, organism-based; conditions: in vivo
How it was run: (§5)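 Male CD-1 mice (25–30 g) given [18F]radioligand i.v. into a lateral tail vein (70 µCi, 8000–12000 mCi/µmol, in 0.2 mL saline). Killed by cervical dislocation at various times, three per time point. Brains dissected on ice; regions weighed and gamma-counted with injectate standards. Result as %ID/g.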

Mus musculus [17] = experiment: Toxicity in CD-1 mouse assessed as change in locomotor activity at 0.07 mCi, iv after 90 mins in presence of 3-(1,4-Diazabicyclo[3.2.2]nonan-4-yl)-6-fluorodibenzo[b,d]thiophene 5,5-Dioxide; format: organism-based; conditions: in vivo, 1.5 h; how it was run: as §4
Nucleic Acid = experiment: Ratio of drug uptake from hippocampus to cerebellum in CD-1 mouse after 90 mins; format: ADME, nucleic-acid assay; conditions: 1.5 h
[18] = Drug uptake in CD-1 mouse superior and inferior colliculus at 70 uCi, iv administered 10 mins post SSR180711 challenge measured after 90 mins; format: ADME, organism-based; conditions: in vivo, 1.5 h
How it was run: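 Male CD-1 mice given the selective α7 partial agonist as positive control, 2 mg/kg s.c. in saline:DMSO 5:1 (0.1 mL), 10 min before i.v. [18F]tracer (70 µCi, ~14000 mCi/µmol, 0.2 mL). Controls received vehicle. Brain regions dissected at 90 min and gamma-counted. %ID/g, mean ± SD, n=3; ANOVA.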

Cerebellum [19] = experiment: Drug uptake in CD-1 mouse cerebellum at 70 uCi, iv administered 10 mins post ondansetron challenge measured after 90 mins; format: ADME, organism-based; conditions: in vivo, 1.5 h; how it was run: as §2
Cortex [20] = experiment: Drug uptake in CD-1 mouse cortex at 70 uCi, iv administered 10 mins post SSR180711 challenge measured after 90 mins; format: ADME, organism-based; conditions: in vivo, 1.5 h
[21] = Drug uptake in CD-1 mouse superior and inferior colliculus at 70 uCi, iv administered 10 mins post ondansetron challenge measured after 90 mins; format: ADME, organism-based; conditions: in vivo, 1.5 h; how it was run: as §1
[22] = Drug uptake in CD-1 mouse superior and inferior colliculus at 70 uCi, iv administered 10 mins post spiperone challenge measured after 90 mins; format: ADME, organism-based; conditions: in vivo, 1.5 h; how it was run: as §1
Hippocampus [23] = experiment: Drug uptake in CD-1 mouse hippocampus at 70 uCi, iv administered 10 mins post SSR180711 challenge measured after 90 mins; format: ADME, organism-based; conditions: in vivo, 1.5 h
Brain [24] = experiment: Drug uptake in CD-1 mouse other brain regions at 70 uCi, iv after 90 mins in presence of nicotine; format: ADME, organism-based; conditions: in vivo, 1.5 h
Hippocampus [25] = experiment: Drug uptake in CD-1 mouse hippocampus at 70 uCi, iv after 90 mins in presence of cytisine; format: ADME, organism-based; conditions: in vivo, 1.5 h; how it was run: as §3
Cortex [26] = experiment: Drug uptake in CD-1 mouse cortex at 70 uCi, iv administered 10 mins post ketanserin challenge measured after 90 mins; format: ADME, organism-based; conditions: in vivo, 1.5 h; how it was run: as §2
Striatum = experiment: Drug uptake in CD-1 mouse striatum at 70 uCi, iv followed by compound washout by gamma-counting analysis; format: ADME, organism-based; conditions: in vivo; how it was run: as §5

Compound: O=S1(=O)c2cc(N3CCN4CCC3CC4)ccc2-c2cccc([18F])c21
- Drug uptake (Brain [1]): Active
- Drug uptake (Thalamus [2]): Not Active
- Drug uptake (Cortex [3]): Active
- Drug uptake (Cerebellum [4]): Active
- Drug uptake (Cerebellum [5]): Not Active
- Drug uptake (Cerebellum [6]): Active
- Drug uptake (Hippocampus [7]): Not Active
- Drug uptake (Brain [8]): Active
- Activity (Mus musculus [9]): Non-toxic
- Drug uptake (Brain [10]): Active
- Drug uptake (Hippocampus [11]): Not Active
- Ratio (Cerebellum [12]): 10
- Drug uptake (Brain [13]): Not Active
- Drug uptake [14]: Active
- Drug uptake (Cortex [15]): Active
- Drug uptake (Thalamus [16]): Active
- Activity (Mus musculus [17]): Non-toxic
- Ratio (Nucleic Acid): 5.5
- Drug uptake [18]: Not Active
- Drug uptake (Cerebellum [19]): Active
- Drug uptake (Cortex [20]): Not Active
- Drug uptake [21]: Active
- Drug uptake [22]: Active
- Drug uptake (Hippocampus [23]): Not Active
- Drug uptake (Brain [24]): Not Active
- Drug uptake (Hippocampus [25]): Not Active
- Drug uptake (Cortex [26]): Active
- Drug uptake (Striatum): Active
